{
  "source": "ChEMBL document CHEMBL2401730",
  "about": "“The macrocyclic peptide natural product CJ-15,208 is orally active and prevents reinstatement of extinguished cocaine-seeking behavior” (J Nat Prod, 2013)",
  "key": {"Mus musculus [1]": {"tested_on": "Mus musculus", "assay": "Antinociceptive activity in C57BL/6J mouse at 1 to 30 mg/kg, po after 120 mins by warm water tail withdrawal assay", "format": "functional, organism-based", "how_it_was_run": "(§1)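 Adult male C57BL/6J mice (20-25 g); baseline tail-withdrawal latency in 55 °C water measured, then oral dosing in 1:1:8 ethanol/Tween 80/0.9% saline vehicle. Latency re-measured repeatedly over time, 15 s cut-off. %antinociception = 100×(test−control)/(15−control). ED50 with 95% CI; 7-24 mice/group; repeated-measures ANOVA at 10 min intervals for hour 1 and hour 2.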"}, "Mus musculus [2]": {"tested_on": "Mus musculus", "assay": "Antinociceptive activity in po dosed C57BL/6J mouse after 40 mins by warm water tail withdrawal assay", "format": "functional", "how_it_was_run": "as §1"}, "Mus musculus [3]": {"tested_on": "Mus musculus", "assay": "Antinociceptive activity in C57BL/6J mouse at 60 mg/kg, po after 140 mins by warm water tail withdrawal assay", "format": "functional, organism-based", "design": "dose 60 mg/kg", "how_it_was_run": "as §1"}, "Mus musculus [4]": {"tested_on": "Mus musculus", "assay": "Antinociceptive activity in C57BL/6J mouse at 0.3 mg/kg, po after 60 mins by warm water tail withdrawal assay", "format": "functional, organism-based", "design": "dose 0.3 mg/kg", "how_it_was_run": "as §1"}, "Mus musculus [5]": {"tested_on": "Mus musculus", "assay": "Prevention of cocaine-induced reinstatement of extinguished cocaine seeking behavior in C57BL/6J mouse at 30 to 60 mg/kg, po qd for 2 days followed by additional cycle of cocaine place conditioning at 30 mins post last dose measured on day 3", "format": "functional, organism-based", "how_it_was_run": "(§2)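 Counterbalanced CPP: four days of saline (30 min confinement), then cocaine 10 mg/kg sc 4 h later in the opposite compartment. Extinction followed over 3 weeks of twice-weekly tests. Oral 1:1:8 vehicle or 30/60 mg/kg given days 28-29, then either forced swim 3 h later or cocaine conditioning 30 min after day-29 dose. Place preference tested day 30 over 30 min; 12-16 mice/group; ANOVA/Tukey HSD.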"}, "Mus musculus [6]": {"tested_on": "Mus musculus", "assay": "Antinociceptive activity in C57BL/6J mouse at 1 to 60 mg/kg, po after 60 mins by warm water tail withdrawal assay", "format": "functional, organism-based", "how_it_was_run": "as §1"}, "Mus musculus [7]": {"tested_on": "Mus musculus", "assay": "Neurotoxicity in C57BL/6J mouse assessed as sedative effect at 10 to 60 mg/kg, po after 60 mins by rotarod test", "format": "toxicity, organism-based", "design": "dose 10-60 mg/kg, route oral", "conditions": "in vivo, 1 h", "how_it_was_run": "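Seven habituation trials, with the last used as baseline. Male C57BL/6J mice then received oral vehicle (1:1:8) or 10 or 60 mg/kg; the U50,488 comparator was given 10 mg/kg ip. Accelerating rotorod (0-20 rpm, 180 s maximum) over 60 min. Latency to fall expressed as % change from baseline; 7-8 mice/group; two-way ANOVA.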"}, "Mus musculus [8]": {"tested_on": "Mus musculus", "assay": "Prevention of stress-induced reinstatement of extinguished cocaine cocaine seeking behavior in C57BL/6J mouse at 30 mg/kg, po qd for 2 days measured 3 hrs post last dose by forced swim test", "format": "functional, organism-based", "design": "dose 30 mg/kg", "how_it_was_run": "as §2"}, "Mus musculus [9]": {"tested_on": "Mus musculus", "assay": "Antagonist activity at kappa opioid receptor in po dosed C57BL/6J mouse assessed as inhibition of icv dosed U50,488-induced antinociception effect incubated for 3 hrs prior to testing by warm water tail withdrawal assay", "format": "functional, organism-based", "how_it_was_run": "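Male C57BL/6J mice (20-25 g) given test agent orally in 1:1:8 ethanol/Tween 80/saline; 3 h later U50,488 given ip (10 mg/kg, in saline) or icv (30 nmol), with tail-withdrawal testing in 55 °C water 40 or 20 min afterwards, respectively. 15 s cut-off; % antinociception calculated from baseline latency. 8 mice/group; one-way ANOVA with Tukey HSD.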"}, "Mus musculus [10]": {"tested_on": "Mus musculus", "assay": "Prevention of stress-induced reinstatement of extinguished cocaine seeking behavior in C57BL/6J mouse at 60 mg/kg, po qd for 2 days measured 3 hrs post last dose by forced swim test", "format": "functional, organism-based", "design": "dose 60 mg/kg", "how_it_was_run": "as §2"}, "Mus musculus [11]": {"tested_on": "Mus musculus", "assay": "Antagonist activity at kappa opioid receptor in po dosed C57BL/6J mouse assessed as inhibition of ip dosed U50,488-induced antinociception effect incubated for 3 hrs prior to testing by warm water tail withdrawal assay"}},
  "note": "The source made the active and inactive calls. Where a SMILES comes first, the peptide text is derived from it. [ ]: non-standard residue; d: D form.",
  "data": [
    {"molecule": "O=C1N[C@@H](Cc2ccccc2)C(=O)N2CCC[C@@H]2C(=O)N[C@@H](Cc2ccccc2)C(=O)N[C@H]1Cc1c[nH]c2ccccc12", "note": "(cyclo(FWF[dP]))", "values": [
      {"measurement": "Activity", "setting": "Mus musculus [1]", "value": "inactive"},
      {"measurement": "ED50", "setting": "Mus musculus [2]", "value": 3.49, "unit": "mg/kg"},
      {"measurement": "Activity", "setting": "Mus musculus [3]", "value": "Active"},
      {"measurement": "Activity", "setting": "Mus musculus [4]", "value": "inactive"},
      {"measurement": "Activity", "setting": "Mus musculus [5]", "value": "Active"},
      {"measurement": "Activity", "setting": "Mus musculus [6]", "value": "Active"},
      {"measurement": "Activity", "setting": "Mus musculus [7]", "value": "Non-toxic"},
      {"measurement": "Activity", "setting": "Mus musculus [8]", "value": "inactive"},
      {"measurement": "inhibition", "setting": "Mus musculus [9]", "value": "Dose-dependent effect"},
      {"measurement": "Activity", "setting": "Mus musculus [10]", "value": "Active"},
      {"measurement": "inhibition", "setting": "Mus musculus [11]", "value": "Dose-dependent effect"}
    ]}
  ]
}
